Measured values of several laboratories.
Lines come from different studies, so protocols differ. pIC50: −log10 of the molar value.
Observed: enzyme activity
Mode: inhibitor
KDR: Vascular endothelial growth factor receptor 2 (KDR, Homo sapiens, UniProt P35968)
PIK3CB: Phosphatidylinositol 4,5-bisphosphate 3-kinase catalytic subunit beta isoform (PIK3CB, Homo sapiens, UniProt P42338)
PIK3CA: Phosphatidylinositol 4,5-bisphosphate 3-kinase catalytic subunit alpha isoform (PIK3CA, Homo sapiens, UniProt P42336)

SMILES	target	technique	pIC50
O=[N+]([O-])c1cc(I)c(O)c(C=NNc2ccc(Cl)cc2)c1	KDR	ATP luminescence	5.11
CCc1ccc(N=C2C(=O)N(Cc3ccccc3)c3ccccc32)cc1	PIK3CB	ADP detection	7.66
CN(C)C(=O)c1cc2cnc(Nc3cc(C(=O)O)cc(-c4ccc5c(=O)cc(N6CCOCC6)oc5c4)c3)nc2n1C1CCCC1	PIK3CA	radiometric	6.95
O=[N+]([O-])c1cc(Br)c(O)c(C=NNc2ccc(Cl)cc2)c1	KDR	ATP luminescence	5.11
CNC(=O)[C@H](Cc1c[nH]c2ccccc12)NC(=O)[C@@H](CC(=O)NO)CC(C)C	Macrophage metalloelastase (MMP12, Homo sapiens, UniProt P39900)	–	9.48
CN(C)C(=O)c1cc2cnc(Nc3cc(C(=O)O)cc(-c4cccc5c(=O)cc(N6CCOCC6)oc45)c3)nc2n1C1CCCC1	PIK3CA	radiometric	5.80
O=C1C(=Nc2ccc(Cl)cc2Br)c2ccccc2N1Cc1ccc(Br)cc1	PIK3CB	ADP detection	7.46
O=[N+]([O-])c1cc(I)c(O)c(C=NNc2ccc(C(F)(F)F)cc2)c1	KDR	ATP luminescence	5.35
O=C(O)[C@H]1O[C@@H](Oc2cc3oc(-c4ccc(O)cc4)cc(=O)c3c(O)c2O)[C@H](O)[C@@H](O)[C@@H]1O	KDR	TR-FRET	5.08
CN(C)C(=O)c1cc2cnc(Nc3cncc(-c4ccc5c(=O)cc(N6CCOCC6)oc5c4)c3)nc2n1C1CCCC1	PIK3CA	radiometric	6.59
O=[N+]([O-])c1ccc(O)c(C=NNc2ccc(C(F)(F)F)cc2)c1	KDR	ATP luminescence	4.68
C[C@@H]1O[C@@H](O[C@H]2[C@H](Oc3cc(O)c4c(=O)cc(-c5ccc(O)cc5)oc4c3)O[C@H](CO)[C@@H](O)[C@@H]2O)[C@H](O)[C@H](O)[C@H]1O	KDR	TR-FRET	< 4.40
O=C1/C(=C/c2ccc3ccccc3c2O)NC(=S)N1c1ccccc1	KDR	ELISA	6.63
CN(C)C(=O)c1cc2cnc(Nc3ccc4c(=O)cc(N5CCNCC5)oc4c3)nc2n1C1CCCC1	PIK3CA	radiometric	< 5.00
Cc1ccc(CN2C(=O)C(=Nc3cccc(Cl)c3)c3ccccc32)cc1	PIK3CA	ADP detection	7.56
O=C(Nc1nnc(-c2ccc3c(c2)OCCO3)o1)c1ccc(C(=O)c2ccccc2)cc1	PIK3CA	ADP detection	6.33
COc1cc(N=C2C(=O)N(Cc3ccccc3)c3ccccc32)cc(OC)c1	PIK3CA	ADP detection	8.14
CN(C)C(=O)c1cc2cnc(Nc3cc(C(F)(F)F)c(-c4ccc5c(=O)cc(N6CCOCC6)oc5c4)cn3)nc2n1C1CCCC1	PIK3CA	radiometric	< 5.00
O=[N+]([O-])c1cc(I)c(O)c(C=NNc2ccccc2)c1	KDR	ATP luminescence	5.30
O=C1Nc2ccccc2C1=Nc1cccc(Cl)c1	PIK3CB	ADP detection	6.29
Cc1nc2c(F)cc(-c3ccnc(Nc4ccc5c(=O)cc(N6CCOCC6)oc5c4)n3)cc2n1C(C)C	PIK3CA	radiometric	5.67
Cc1cccc(N=C2C(=O)N(Cc3cccc(Cl)c3)c3ccccc32)c1	PIK3CB	ADP detection	7.47
O=[N+]([O-])c1ccc(O)c(C=NNc2ccc(Br)cc2)c1	KDR	ATP luminescence	4.90
O=C1C(=Nc2ccccc2I)c2ccccc2N1Cc1ccc(Br)cc1	PIK3CB	ADP detection	6.36
COc1ccc(-c2cc(=O)c3cccc(Nc4ncc5cc(C(=O)N(C)C)n(C6CCCC6)c5n4)c3o2)cc1	PIK3CA	radiometric	< 5.00
O=C1C(=Nc2ccc(Cl)cc2)c2ccccc2N1Cc1cccc(Cl)c1	PIK3CA	ADP detection	6.49
COc1ccc(-c2oc3cc(Nc4ncc5cc(C(=O)N(C)C)n(C6CCCC6)c5n4)ccc3c(=O)c2F)cc1	PIK3CA	radiometric	< 5.00
